Only some compounds are listed: those with a hit (about 3.1% of all), similar ones and a draw of the others.
PAFAH1B3 FP inh: blocks human PAF acetylhydrolase 1B catalytic subunit 3. 0.28% of 340,000 active. recombinant PAFAH1B3, FP-rhodamine probe, fluorescence polarization. inhibition, % at 3.39 µM;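 active means inhibition above the screen-wide average of all tested compounds plus 3 SD, cut at about 25% in these data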
pPAFAH FP inh: pPAFAH (human) enzyme inhibition. Q13093. recombinant pPAFAH, FP-rhodamine probe fluorescence polarization. inhibition, % at 3.39 µM. 1.5% of 330,000 active. AID 463082;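 active means inhibition above the mean inhibition across the screen plus 3 SD, cut at about 25% in these data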;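 further: inhibitors block binding of the rhodamine activity-based probe so polarization drops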
Target sequence (Q13093 whole entry, looked up): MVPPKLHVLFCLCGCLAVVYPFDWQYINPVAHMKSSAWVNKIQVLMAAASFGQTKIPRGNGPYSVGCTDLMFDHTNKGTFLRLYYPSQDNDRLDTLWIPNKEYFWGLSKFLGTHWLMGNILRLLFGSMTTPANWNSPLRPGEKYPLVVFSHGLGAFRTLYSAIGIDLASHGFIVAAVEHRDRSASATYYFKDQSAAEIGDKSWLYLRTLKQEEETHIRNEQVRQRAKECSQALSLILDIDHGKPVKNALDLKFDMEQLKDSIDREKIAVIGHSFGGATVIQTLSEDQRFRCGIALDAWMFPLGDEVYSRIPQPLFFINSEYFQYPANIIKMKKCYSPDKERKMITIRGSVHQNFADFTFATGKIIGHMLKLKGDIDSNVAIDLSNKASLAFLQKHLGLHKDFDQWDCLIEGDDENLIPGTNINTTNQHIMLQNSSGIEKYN
PAFAH2 FP inh: inhibitors of human PAFAH2; 0.99% of 340,000 active; recombinant PAFAH2, FP-rhodamine activity probe, fluorescence polarization; Q99487; AID 492956; inhibition, % at 3.39 µM;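 active means inhibition above the mean over all tested compounds plus 3 SD, cut at about 30% in these data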;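 further: inhibitors block probe labeling of enzyme so polarization drops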
Apaf-1 inh: human Apaf-1 inhibition. O14727. reconstituted apoptosome caspase-3 activity, DEVD-Rh110 fluorescence. inhibition, % at 20 µM. 0.71% of 330,000 active. AID 489030; active means inhibition of at least 40% at 20 µM
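System – cell-free apoptosome with Apaf-1, procaspase-3 and caspase-9 · Buffer or medium – pH 7.5 Hepes buffer with CHAPS, BSA, DTT · Also added – cytochrome c with DEVD-Rh110 · Times – 30 min compound preincubation, 50 min activation, room temperature · Technique – Rh110 fluorescence intensity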
PAFAH1B2 FP inh: inhibitors of human PAFAH1B2; inhibition, % at 3.39 µM; 1.2% of 340,000 active; AID 492953; recombinant PAFAH1B2, FP-rhodamine activity probe, fluorescence polarization; P68402;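 active means inhibition above the mean of all tested compounds plus 3 SD, cut at about 24% in these data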
Hits are given with their value; n = inactive; x = not tested or not shown.

SMILES	PAFAH1B3 FP inh	pPAFAH FP inh	PAFAH2 FP inh	Apaf-1 inh	PAFAH1B2 FP inh
Cc1cc(NC(=O)COC(=O)[C@H](Cc2ccccc2)NC(=O)c2ccco2)no1	n	x	n	x	n
COc1ccc(CC(=O)OCc2csc(CC(=O)Nc3ccc(C)cc3)n2)cc1	n	27.1	n	n	n
O=C(COC(=O)Cc1ccccc1F)Nc1ccc(SC(F)F)cc1	n	26.4	n	n	n
Nc1ccc(N2CCCCC2)c2nonc12	n	n	n	97.1	n
CCC(C)[C@@H](CN)NCC1(c2ccccc2)CC1 (some centres not stated)	n	n	n	n	n
Cc1ccc(CSC2=Nc3sccc3C3=NC(=O)CN23)cc1	n	27	n	n	n
Nc1ccc(C(=O)OCCCc2nc3ccccc3[nH]2)cc1	n	n	n	n	n
O=C(O)CCCN1C(=O)C2C3CC(C2C1=O)C1C(c2ccccc2)c2sc(=O)[nH]c2SC31 (configuration not stated)	n	n	n	n	81
COCCN(C(=O)c1ccc(OCC(C)C)cc1)c1c(N)n(Cc2ccccc2)c(=O)[nH]c1=O	n	31	n	n	n
CCOc1ccc(N(CC(=O)NCCSCc2ccccc2)S(=O)(=O)c2ccccc2)cc1	n	28	n	n	n
Cc1nn(-c2ccccc2)c(Cl)c1/C=N/NC(=O)c1ccncc1	n	n	n	n	n
CCOC(=O)C1CCN(c2nc(C)cc(C)c2C#N)CC1	n	n	n	n	n
O=C(C[C@@H]1C/C=C\C[C@@H](Cc2ccc(F)cc2)C(=O)OC[C@H]2CCCN2C1=O)N[C@H](CO)Cc1ccccc1	n	n	n	n	31
C#CCNc1cc(-c2ccccc2)nc2ncnn12	n	n	n	n	n
CCOC(=O)C1CCN(Cc2ccc(OC)c(OCc3ccccc3)c2)CC1	n	n	n	n	n
O=C(CCC1N=C2c3ccccc3N=C(SCc3ccc(Cl)cc3)N2C1=O)NCc1ccco1 (configuration not stated)	n	n	n	41	n
CCC(C)(C)C1CCc2[nH]nc(C(=O)NCC3CC3)c2C1 (configuration not stated)	n	n	n	n	n
CCOc1ccc(NC(=O)CN(C)C(=O)CC(NC(=O)c2ccccc2)c2ccccc2)cc1OCC (configuration not stated)	n	n	n	n	n
COc1cc(/C=C2/C(=O)c3cccc([N+](=O)[O-])c3C2=O)c(Br)cc1O	40	32	40	x	n
O=C(C[C@H]1C/C=C\CC[C@H](Cc2ccc(F)cc2)C(=O)O[C@@H](c2ccccc2)CNC1=O)N[C@H](CO)Cc1ccccc1	n	n	n	n	n
Cc1nc(NC(=O)c2ccccc2)sc1C1(C)CC(c2ccc(OC(F)(F)F)cc2)=NO1 (configuration not stated)	x	n	x	n	x
CN(C(=O)COC(=O)c1ccc2c(c1)OCO2)C1CCS(=O)(=O)C1 (configuration not stated)	n	n	n	n	n
Cc1cccnc1NC(=O)c1ccc(COc2ccccc2)o1	n	n	n	n	n
CCOC(=O)c1cc(-c2ccccc2)n(CC2CC(c3ccc(OC)cc3)=NO2)n1 (configuration not stated)	n	n	n	n	n
O=C(O)c1cccc2c1-c1ccc(Cl)cc1C2=O	n	x	n	x	n
SMILES	PAFAH1B3 FP inh	pPAFAH FP inh	PAFAH2 FP inh	Apaf-1 inh	PAFAH1B2 FP inh
O=C(COC(=O)Cc1ccsc1)Nc1ccc(F)cc1Cl	n	29	n	n	n
Cc1cccc(C(=O)OCC(=O)NC2CCCCCCC2)c1	n	29.4	91.5	n	n
O=C(CCCc1ccccc1)Nc1cccc(C(=O)O)c1	n	n	n	n	25.1
CC(NC(=O)COC(=O)c1cc2ccccc2cc1O)c1ccccc1 (configuration not stated)	n	x	n	n	n
CCOc1ccc(N2CC(C(=O)OCC(=O)NCc3ccccc3)CC2=O)cc1 (configuration not stated)	n	26.8	n	n	n
Nc1c(C(=O)OCC(=O)Nc2ccc(Cl)cc2[N+](=O)[O-])[nH]c(=O)[nH]c1=O	n	33.2	n	n	n
CC(C#N)Sc1ncnc2sc(-c3ccccc3)cc12 (configuration not stated)	n	n	n	n	n
COc1cc(-c2ccc3oc(-c4cccc(C)c4)c(C#CC4(O)CCCCC4)c3c2)cc(OC)c1OC	n	27	n	n	n
Cc1cccc(-c2nc3sc(C)cc3c(=O)o2)c1	n	33.1	73.5	n	n
CC(C)(C)c1ccc(-n2ncc3c2CCCC3NC(=O)CCn2cncn2)cc1 (configuration not stated)	n	33.1	n	n	n
